# Experimental data reported in the RNAGym collection of RNA variant scans (doi:10.1038/s41586-018-0170-7).
# B1: tRNA (parent)
# chain: GUUCCGUUGGCGUAAUGGUAACGCGUCUCCCUCCUAAGGAGAAGACUGCGGGUUCGAGUCCCGUACGGAACG
# Variants of: B1
# Experiment: yeast fitness, log relative to wild type (ln ratio); higher = fitter; tRNA-Arg(CCU), competitive growth, 37 C, 1 M NaCl
# How it was run: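 Variants were counted by 125 bp paired-end Illumina sequencing after pools of a combinatorial tRNA-Arg(CCU) library, held on a HIS3 centromeric plasmid in BY4742 lacking the chromosomal gene, grew ~6.5 generations (~26.5 h) in SC-HIS 1M NaCl at 37 °C. Each genotype's fitness is the natural log of its generations relative to the wild type's. Generations were OD-scaled log2 output/input frequencies, inverse-variance weighted over replicates.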
row,Variant,yeast fitness (ln)
1,U2C A43C A69G A70G,-0.0256
2,G1A U2C A43C C46U A70U,-0.0817
3,G1A C27U A43C C66U A70G,-0.333
4,G1A U2C G6U C27U A43C C46U A69G A70G C71U,-0.267
5,G1A U2C G6A C27U A43C,-0.0863
6,U2G G6A A43C C46U A70U,-0.261
7,U2C G6U C27U A43C C66A A69G A70U C71U,-0.398
8,G6U C46U C66U A69G,-0.376
9,U2C C27U A70G C71U,-0.0321
10,G1A G6A C46U A70G,-0.0807
11,G1A C27U C66A A69G A70U,-0.19
12,U2G G6U C66U A69G A70G,-0.251
13,G1A U2C G6A A43C C46U C66U,-0.085
14,G1A U2G A43C C66A A69G A70G C71U,-0.329
15,G1A U2G G6A C27U A43C C46U A69G A70G C71U,-0.424
16,G1A U2G A43C C46U C66U A70U,-0.141
17,G1A U2G G6U C27U A43C C46U A70U C71U,-0.339
18,G6U C46U A69G,-0.397
19,G1A G6U A43C C46U C66A A70G,-0.17
20,G1A U2C C46U A70G,-0.014
21,G1A U2C C66U A69G A70U,-0.245

row,Variant,yeast fitness (ln)
1,U2G C46U A70G C71U,-0.284
2,G6A C27U A43C C66U A69G,-0.373
3,U2C A43C C46U C66U A70G,-0.0311
4,C66U A70G,-0.0949
5,G1A U2G G6A C27U C46U C66U A70G,-0.194
6,A43C C46U C66A A70U,-0.0196
7,G1A U2G G6A C27U A43C C66U A69G A70G,-0.447
8,G6A C66U A69G A70U,-0.335
9,U2G A43C C46U C71U,-0.0479
10,U2G C27U A43C,-0.0611
11,G1A U2G G6U C27U C46U C66U A69G A70G C71U,-0.339
12,A43C C66U A69G A70G,-0.166
13,U2G G6A C46U A70G C71U,-0.144
14,U2C G6U C46U C66U A69G A70U C71U,-0.282
15,C27U C46U C66U A70G C71U,-0.126
16,G6U A43C C46U A69G A70G,-0.232
17,U2G C27U C46U C71U,-0.099
18,G1A U2C C27U A43C C46U A70U C71U,-0.221
19,G1A U2G A43C C46U A70U,-0.163
20,G1A C27U A43C C66A A69G A70G,-0.279
21,G1A G6U C46U C66A C71U,0.0017

row,Variant,yeast fitness (ln)
1,U2G G6U C46U C66A A69G A70G,-0.13
2,G6U C66A A70G,-0.0102
3,U2G A43C A69G A70U,-0.023
4,G6U A43C C66U A70U,-0.301
5,G1A G6U A43C C66U A70U,-0.212
6,U2C G6U C27U A43C C66A A69G A70G C71U,-0.431
7,G6A A43C A69G A70U,-0.224
8,G1A U2G G6A C27U A43C C66U,-0.348
9,U2G A43C C46U A69G,-0.0675
10,G1A U2G G6A A43C A69G A70U C71U,-0.411
11,U2C G6U A43C,-0.0574
12,U2C A43C C46U C66A A70U,-0.0333
13,A43C C66A A69G A70U,-0.153
14,A43C A70G C71U,-0.164
15,U2G G6A C66U,-0.0956
16,G1A U2C C27U C46U C66U A70U C71U,-0.147
17,G1A U2C G6U A43C C46U C66U A69G A70G C71U,-0.201
18,G6U C27U A70G,-0.302
19,G1A U2G G6U C27U A43C A69G A70G,-0.326
20,U2G C27U A43C C66A A70U,-0.0548
21,G1A U2G G6A C27U C46U C66U A69G A70U C71U,-0.542

row,Variant,yeast fitness (ln)
1,G1A U2G C27U A43C C66A C71U,-0.377
2,G1A U2C C27U A43C C46U A69G A70U C71U,-0.215
3,G1A U2G G6U A43C C66U A69G A70U,-0.255
4,G1A G6U C66A A70U,-0.0574
5,G1A G6U C27U C66A A69G A70U C71U,-0.223
6,G1A U2G C27U A43C C66U A70G,-0.315
7,U2G G6U C27U A43C C46U C66U A70U C71U,-0.378
8,G1A U2C G6U C27U C66A A69G A70G C71U,-0.137
9,G1A U2G G6A C46U C66U A69G A70G,-0.18
10,U2G G6A A43C C66U A69G A70U,-0.235
11,G1A G6A C27U A43C C46U A69G A70G C71U,-0.374
12,G1A G6A C27U C46U C66U A69G A70G C71U,-0.698
13,G1A U2C G6A A43C,-0.0264
14,G1A U2G A43C C46U A69G C71U,-0.18
15,U2G G6U A43C C46U C66A C71U,-0.154
16,G1A U2C G6U A43C C46U C66U A70U C71U,-0.235
17,G1A U2G C27U C46U C66A A70G,-0.195
18,G1A U2C G6A C27U C46U A70U C71U,-0.0799
19,G6U C27U A43C C66A A70G,-0.293
20,G1A G6A C27U C66U A69G A70G,-0.386
